{"source": "ChEMBL document CHEMBL4265871", "about": "“Novel alkylated azoles as potent antifungals” (Eur J Med Chem, 2017)", "key": {"[1]": {"system": "Candida albicans", "test": "Antifungal activity against Candida albicans ATCC 64124 incubated for 48 hrs by modified CLSI M27-A3 protocol based method", "assay_type": "functional", "conditions": "ATCC 64124, 48 h"}, "[2]": {"system": "Candida albicans", "test": "Antifungal activity against ITC and FLC-susceptible Candida albicans ATCC MYA-2876 incubated for 48 hrs by modified CLSI M27-A3 protocol based method", "assay_type": "functional", "conditions": "ATCC MYA-2876, 48 h", "procedure,_shortened": "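Because these Candida strains show trailing growth, MIC-2 was read, meaning 50% growth inhibition. Caspofungin and voriconazole were tested here; other controls came from earlier work.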"}, "[3]": {"system": "Candida albicans", "test": "Antifungal activity against ITC and FLC-resistant Candida albicans ATCC MYA-90819 incubated for 48 hrs by modified CLSI M27-A3 protocol based method", "assay_type": "functional", "conditions": "ATCC MYA-90819, 48 h"}, "[4]": {"system": "Candida albicans", "test": "Antifungal activity against ITC and FLC-susceptible Candida albicans ATCC MYA-2310 incubated for 48 hrs by modified CLSI M27-A3 protocol based method", "assay_type": "functional", "conditions": "ATCC MYA-2310, 48 h"}, "[5]": {"system": "Nakaseomyces glabratus", "test": "Antifungal activity against Candida glabrata ATCC 2001 incubated for 48 hrs by modified CLSI M27-A3 protocol based method", "assay_type": "functional", "conditions": "ATCC 2001, 48 h"}, "[6]": {"system": "Pichia kudriavzevii", "test": "Antifungal activity against Candida krusei ATCC 6258 incubated for 48 hrs by modified CLSI M27-A3 protocol based method", "assay_type": "functional", "conditions": "ATCC 6258, 48 h", "procedure,_shortened": "(§1)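 For C. albicans ATCC 10231, C. krusei ATCC 6258 and C. parapsilosis ATCC 22019, MIC-0 was read, meaning complete growth inhibition. For azole controls, MIC-2 (50% growth inhibition) was reported instead. Caspofungin and voriconazole were tested here; other controls came from earlier work.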"}, "[7]": {"system": "Candida parapsilosis", "test": "Antifungal activity against Candida parapsilosis ATCC 22019 incubated for 48 hrs by modified CLSI M27-A3 protocol based method", "assay_type": "functional", "conditions": "Lodderomyces parapsilosis, ATCC 22019, 48 h", "procedure,_shortened": "as §1"}, "[8]": {"test": "Toxicity in human A549 cells assessed as reduction in cell viability incubated for 24 hrs by resazurin dye based assay", "procedure,_shortened": "(§2)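 Toxicity tested in the nucleated lines A549 and BEAS-2B to give EC50 values. Selectivity index is EC50 against the mammalian line divided by the MIC against a given fungal strain.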"}, "[9]": {"test": "Toxicity in human BEAS2B cells assessed as reduction in cell viability incubated for 24 hrs by resazurin dye based assay", "conditions": "BEAS-2B cells", "procedure,_shortened": "as §2"}, "[10]": {"test": "Hemolytic activity in mouse erythrocytes assessed as hemolysis level at 1.95 ug/ml incubated for 1 hr at 37 degC", "assay_type": "ADME, cell-based, Erythrocyte", "conditions": "read-out: Activity", "procedure,_shortened": "(§3)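 Mouse erythrocytes incubated 1 h at 37 °C with test agents over 1.95 to 125 µg/mL. Percent lysis is read for each concentration.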"}, "[11]": {"test": "Hemolytic activity in mouse erythrocytes assessed as hemolysis level at 3.9 ug/ml incubated for 1 hr at 37 degC", "assay_type": "ADME, cell-based, Erythrocyte", "conditions": "read-out: Activity", "procedure,_shortened": "as §3"}, "[12]": {"test": "Hemolytic activity in mouse erythrocytes assessed as hemolysis level at 7.8 ug/ml incubated for 1 hr at 37 degC", "assay_type": "ADME, cell-based, Erythrocyte", "conditions": "read-out: Activity", "procedure,_shortened": "as §3"}, "[13]": {"test": "Hemolytic activity in mouse erythrocytes assessed as hemolysis level at 15.6 ug/ml incubated for 1 hr at 37 degC", "assay_type": "ADME, cell-based, Erythrocyte", "conditions": "read-out: Activity", "procedure,_shortened": "as §3"}, "[14]": {"test": "Hemolytic activity in mouse erythrocytes assessed as hemolysis level at 31.3 ug/ml incubated for 1 hr at 37 degC", "assay_type": "ADME, cell-based, Erythrocyte", "conditions": "read-out: Activity", "procedure,_shortened": "as §3"}, "[15]": {"test": "Hemolytic activity in mouse erythrocytes assessed as hemolysis level at 125 ug/ml incubated for 1 hr at 37 degC", "assay_type": "ADME, cell-based, Erythrocyte", "conditions": "read-out: Activity", "procedure,_shortened": "as §3"}, "[16]": {"test": "in vitro", "conditions": "mouse, mouse erythrocytes"}, "[17]": {"system": "Candida albicans", "test": "Effect on sterol composition in Candida albicans ATCC 64124 assessed as eburicol level at 1.95 ug/mL incubated for 10 mins by LC-MS analysis (reference value: 6.28%)"}, "[18]": {"system": "Candida albicans", "test": "Effect on sterol composition in Candida albicans ATCC 10231 assessed as lanosterol level at 0.125 ug/mL incubated for 10 mins by GC-MS analysis (reference value: 4.17%)"}, "[19]": {"system": "Candida albicans", "test": "Effect on sterol composition in Candida albicans ATCC 64124 assessed as lanosterol level at 1.95 ug/mL incubated for 10 mins by LC-MS analysis (reference value: 29.38%)"}, "[20]": {"system": "Candida albicans", "test": "Effect on sterol composition in Candida albicans ATCC 64124 assessed as ergosterol level at 1.95 ug/mL incubated for 10 mins by LC-MS analysis (reference value: 54.72%)"}, "[21]": {"system": "Candida albicans", "test": "Effect on sterol composition in Candida albicans ATCC 10231 assessed as ergosterol level at 0.125 ug/mL incubated for 10 mins by GC-MS analysis (reference value: 91.15%)"}, "[22]": {"system": "Candida albicans", "test": "Effect on sterol composition in Candida albicans ATCC 64124 assessed as unknown sterol level at 1.95 ug/mL incubated for 10 mins by LC-MS analysis (reference value: 2.67 to 6.98%)"}, "[23]": {"system": "Candida albicans", "test": "Effect on sterol composition in Candida albicans ATCC 10231 assessed as unknown sterol level at 0.125 ug/mL incubated for 10 mins by GC-MS analysis (reference value: 1.88 to 2.78%)"}}}
{"compound": "OC(Cn1cncn1)(Cn1cncn1)c1ccc(F)cc1F", "note": "[FLUCONAZOLE]", "values": [{"measurement": "MIC50", "setting": "[1]", "result": "> 408", "unit": "µM"}, {"measurement": "MIC50", "setting": "[2]", "result": 50.9, "unit": "µM"}, {"measurement": "MIC50", "setting": "[3]", "result": "> 408", "unit": "µM"}, {"measurement": "MIC50", "setting": "[4]", "result": "> 408", "unit": "µM"}, {"measurement": "MIC50", "setting": "[5]", "result": "> 102", "unit": "µM"}, {"measurement": "MIC50", "setting": "[6]", "result": "> 102", "unit": "µM"}, {"measurement": "MIC50", "setting": "[7]", "result": 6.4, "unit": "µM"}, {"measurement": "EC50 at 24 h", "setting": "[8]", "result": "> 62.5", "unit": "µg/mL"}, {"measurement": "EC50 at 24 h", "setting": "[9]", "result": "> 62.5", "unit": "µg/mL"}, {"measurement": "hemolysis at 1 h, 1.95 ug/ml", "setting": "[10]", "result": 0, "unit": "%"}, {"measurement": "hemolysis at 1 h, 3.9 ug/ml", "setting": "[11]", "result": 0, "unit": "%"}, {"measurement": "hemolysis at 1 h, 7.8 ug/ml", "setting": "[12]", "result": 0, "unit": "%"}, {"measurement": "hemolysis at 1 h, 15.6 ug/ml", "setting": "[13]", "result": 0, "unit": "%"}, {"measurement": "hemolysis at 1 h, 31.3 ug/ml", "setting": "[14]", "result": 7.5, "unit": "%"}, {"measurement": "hemolysis at 1 h, 125 ug/ml", "setting": "[15]", "result": 13.4, "unit": "%"}, {"measurement": "hemolysis at 1 h, 62.5 ug/ml", "setting": "[16]", "result": 2.7, "unit": "%"}, {"measurement": "Activity", "setting": "[17]", "result": 11.61, "unit": "%"}, {"measurement": "Activity", "setting": "[18]", "result": 3.81, "unit": "%"}, {"measurement": "Activity", "setting": "[19]", "result": 30.59, "unit": "%"}, {"measurement": "Activity", "setting": "[20]", "result": 48.03, "unit": "%"}, {"measurement": "Activity", "setting": "[21]", "result": 93.79, "unit": "%"}, {"measurement": "Activity", "setting": "[22]", "result": "0.02 - 9.75%"}, {"measurement": "Activity", "setting": "[23]", "result": "1.12 - 1.25%"}]}
